According to ChEMBL document CHEMBL4359903, “1,2,4-Oxadiazole derivatives targeting EGFR and c-Met degradation in TKI resistant NSCLC” (Eur J Med Chem, 2019):
pIC50: −log10 of the molar value. Activity calls are given as the source filed them. No cut-off for these calls is given here.

How the values were obtained:
MDA-MB-231 [1] = assay: Antiproliferative activity against human MDA-MB-231 cells assessed as reduction in cell viability incubated for 72 hrs by MTT assay; format: functional, cell-based; conditions: MDA-MB-231, 72 h
Procedure, shortened: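 MTT viability assay after 72 h of drug exposure. Cells seeded at 5000 per well in 10% FBS and left overnight, then treated in 5% FBS. MTT added for 1 h, dye dissolved in DMSO, absorbance read at 570 nm. Viability given relative to vehicle-treated cells.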

[2] = molecular target: Epidermal growth factor receptor (Homo sapiens) (UniProt P00533); assay: Induction of EGFR degradation in human MDA-MB-231 cells assessed as reduction in EGFR expression incubated for 48 hrs by immunoblot analysis; format: cell-based
Procedure, shortened: (§1)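 After 48 h treatment, cells were scraped and lysed in 1% SDS, 50 mM Tris-HCl pH 8.0, 10 mM EDTA with protease and phosphatase inhibitors. Lysates sonicated, protein measured by BCA, equal amounts run on SDS-PAGE and blotted to nitrocellulose. Primary antibodies (EGFR, c-Met, S473-Akt, Akt, GAPDH) used at 1:1000 overnight at 4 °C, HRP secondaries at 1:5000, ECL detection.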

[3] = molecular target: Hepatocyte growth factor receptor (Homo sapiens) (UniProt P08581); assay: Induction of c-MET degradation in human MDA-MB-231 cells assessed as reduction in c-Met expression incubated for 48 hrs by immunoblot analysis; format: cell-based; procedure, shortened: as §1
[4] = Antiproliferative activity against human CL68 cells harbouring EGFR delE746-A750/T790M mutant assessed as reduction in cell viability incubated for 72 hrs by MTT assay; format: functional, cell-based
NCI-H1975 [5] = assay: Antiproliferative activity against human NCI-H1975 cells harbouring EGFR L858R/T790M double mutant assessed as reduction in cell viability incubated for 72 hrs by MTT assay; format: functional, cell-based; conditions: NCI-H1975, 72 h
PC-9 = assay: Antiproliferative activity against human PC9 cells harbouring EGFR delE746-A750 mutant assessed as reduction in cell viability incubated for 72 hrs by MTT assay; format: functional, cell-based; conditions: PC-9, 72 h
CL97 = assay: Antiproliferative activity against human CL97 cells harbouring EGFR G719A/T790M mutant assessed as reduction in cell viability incubated for 72 hrs by MTT assay; format: functional, cell-based; conditions: CL97, 72 h
A549 = assay: Antiproliferative activity against wild type human A549 cells assessed as reduction in cell viability incubated for 72 hrs by MTT assay; format: functional, cell-based; conditions: A549, 72 h
MDA-MB-231 [6] = assay: Growth inhibition of human MDA-MB-231 cells incubated for 3 days by CellTiter 96 aqueous nonradioactive cell proliferation assay; format: functional; conditions: MDA-MB-231, 72 h
NCI-H1975 [7] = assay: Growth inhibition of human NCI-H1975 cells incubated for 3 days by CellTiter 96 aqueous nonradioactive cell proliferation assay; format: functional; conditions: NCI-H1975, 72 h

Hepatocyte growth factor receptor (Homo sapiens), sequence (P08581 whole entry): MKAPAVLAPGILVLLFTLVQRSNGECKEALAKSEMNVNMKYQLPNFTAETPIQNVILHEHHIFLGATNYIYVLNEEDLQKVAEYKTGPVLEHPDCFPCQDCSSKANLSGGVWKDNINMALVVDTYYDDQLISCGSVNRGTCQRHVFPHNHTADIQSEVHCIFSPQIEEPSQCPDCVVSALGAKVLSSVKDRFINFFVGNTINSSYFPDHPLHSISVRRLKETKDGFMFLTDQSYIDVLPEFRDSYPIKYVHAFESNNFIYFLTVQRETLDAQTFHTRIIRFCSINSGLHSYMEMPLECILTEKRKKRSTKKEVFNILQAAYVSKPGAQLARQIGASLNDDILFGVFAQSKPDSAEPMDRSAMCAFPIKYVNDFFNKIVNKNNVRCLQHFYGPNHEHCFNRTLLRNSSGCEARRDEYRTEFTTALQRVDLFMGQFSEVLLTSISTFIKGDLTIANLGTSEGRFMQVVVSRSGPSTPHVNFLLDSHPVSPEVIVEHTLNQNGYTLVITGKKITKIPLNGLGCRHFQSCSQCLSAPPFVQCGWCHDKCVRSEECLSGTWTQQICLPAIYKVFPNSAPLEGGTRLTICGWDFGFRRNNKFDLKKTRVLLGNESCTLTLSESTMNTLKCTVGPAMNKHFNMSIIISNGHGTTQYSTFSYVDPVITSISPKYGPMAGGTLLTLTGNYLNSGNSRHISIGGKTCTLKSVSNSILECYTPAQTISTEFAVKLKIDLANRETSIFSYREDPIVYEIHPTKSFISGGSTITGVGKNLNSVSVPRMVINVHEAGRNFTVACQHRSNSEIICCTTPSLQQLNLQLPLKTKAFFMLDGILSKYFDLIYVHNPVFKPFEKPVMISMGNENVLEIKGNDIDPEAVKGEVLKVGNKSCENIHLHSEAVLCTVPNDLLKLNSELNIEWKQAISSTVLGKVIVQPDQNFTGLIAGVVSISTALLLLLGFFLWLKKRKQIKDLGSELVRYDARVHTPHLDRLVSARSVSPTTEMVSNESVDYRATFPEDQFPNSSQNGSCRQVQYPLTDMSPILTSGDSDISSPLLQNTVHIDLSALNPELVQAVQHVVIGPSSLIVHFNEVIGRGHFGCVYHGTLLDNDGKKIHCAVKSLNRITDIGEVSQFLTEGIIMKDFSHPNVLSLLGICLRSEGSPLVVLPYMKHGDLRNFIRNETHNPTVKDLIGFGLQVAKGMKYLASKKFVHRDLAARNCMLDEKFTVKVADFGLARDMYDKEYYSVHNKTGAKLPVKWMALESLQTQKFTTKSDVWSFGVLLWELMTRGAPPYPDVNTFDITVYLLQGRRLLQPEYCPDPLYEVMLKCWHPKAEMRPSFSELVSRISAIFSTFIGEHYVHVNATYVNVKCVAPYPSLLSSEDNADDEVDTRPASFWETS
Epidermal growth factor receptor (Homo sapiens), sequence (P00533 whole entry): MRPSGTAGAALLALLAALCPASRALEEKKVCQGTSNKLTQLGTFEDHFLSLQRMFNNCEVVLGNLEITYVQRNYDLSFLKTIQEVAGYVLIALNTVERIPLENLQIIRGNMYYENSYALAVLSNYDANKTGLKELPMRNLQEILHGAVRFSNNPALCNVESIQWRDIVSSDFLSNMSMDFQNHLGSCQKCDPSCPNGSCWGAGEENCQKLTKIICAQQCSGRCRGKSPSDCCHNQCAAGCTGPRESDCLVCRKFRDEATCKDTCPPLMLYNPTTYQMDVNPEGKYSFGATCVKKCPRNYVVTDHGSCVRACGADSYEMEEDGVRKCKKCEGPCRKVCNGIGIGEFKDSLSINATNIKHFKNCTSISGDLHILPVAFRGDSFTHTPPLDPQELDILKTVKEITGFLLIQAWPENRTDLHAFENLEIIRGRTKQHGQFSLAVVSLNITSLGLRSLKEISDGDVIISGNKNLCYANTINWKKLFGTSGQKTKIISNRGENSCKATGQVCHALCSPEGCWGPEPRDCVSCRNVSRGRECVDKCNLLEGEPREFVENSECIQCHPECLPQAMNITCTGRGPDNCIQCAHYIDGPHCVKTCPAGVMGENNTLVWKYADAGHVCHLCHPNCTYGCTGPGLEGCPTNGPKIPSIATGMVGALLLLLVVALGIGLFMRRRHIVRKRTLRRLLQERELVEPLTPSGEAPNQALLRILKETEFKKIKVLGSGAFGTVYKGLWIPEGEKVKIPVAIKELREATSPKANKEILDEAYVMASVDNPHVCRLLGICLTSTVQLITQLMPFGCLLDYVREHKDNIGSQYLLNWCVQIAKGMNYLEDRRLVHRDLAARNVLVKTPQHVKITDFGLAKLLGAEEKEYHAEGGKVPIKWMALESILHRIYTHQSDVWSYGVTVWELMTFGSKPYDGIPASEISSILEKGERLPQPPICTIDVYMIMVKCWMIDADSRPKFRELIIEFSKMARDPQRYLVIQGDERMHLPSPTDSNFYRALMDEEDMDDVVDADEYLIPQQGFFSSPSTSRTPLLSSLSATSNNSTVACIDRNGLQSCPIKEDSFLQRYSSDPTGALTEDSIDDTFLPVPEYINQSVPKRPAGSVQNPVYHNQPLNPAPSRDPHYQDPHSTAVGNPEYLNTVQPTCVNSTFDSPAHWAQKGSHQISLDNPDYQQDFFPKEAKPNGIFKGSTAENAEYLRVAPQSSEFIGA

pIC50 (MDA-MB-231 [1])	Structure (SMILES)	also measured
5.06	CCN(CC)C(=O)Nc1ccc(S(=O)(=O)Nc2cccc(-c3nc(-c4ccc(NC(=O)c5cccnc5)cc4Cl)no3)c2)cc1	
< 5.00	C#Cc1cccc(NC(=O)Nc2cccc(-c3nc(-c4ccc(NC(=O)c5cccnc5)cc4Cl)no3)c2)c1	
6.15	CS(=O)(=O)Nc1ccc(NC(=O)Nc2cccc(-c3nc(-c4ccc(NC(=O)c5cccnc5)cc4Cl)no3)c2)cc1C(F)(F)F	
5.54	O=C(Nc1cccc(-c2nc(-c3ccc(NC(=O)c4cccnc4)cc3Cl)no2)c1)Nc1ccc(NC(=O)c2cccs2)c(C(F)(F)F)c1	
5.35	CC(=O)Nc1ccc(S(=O)(=O)Nc2cccc(-c3nc(-c4ccc(NC(=O)c5cccnc5)c(Cl)c4)no3)c2)cc1	
< 5.00	NS(=O)(=O)c1ccc(S(=O)(=O)Nc2cccc(-c3nc(-c4ccc(NC(=O)c5cccnc5)cc4Cl)no3)c2)cc1	
< 5.00	CC(=O)Nc1ccc(S(=O)(=O)Nc2cccc(-c3nc(-c4ccc(NC(=O)c5cccnc5)cc4Cl)no3)c2)cc1C	
< 5.00	O=C(Nc1ccc(Cl)cc1)Nc1cccc(-c2nc(-c3ccc(NC(=O)c4cccnc4)cc3Cl)no2)c1	
6.52	O=C(Nc1ccc(NS(=O)(=O)C2CC2)cc1)Nc1cccc(-c2nc(-c3ccc(NC(=O)c4cccnc4)cc3Cl)no2)c1	Activity [2]: Active; Activity [3]: Active
< 5.00	O=C(Nc1ccc(-c2noc(-c3cccc(NS(=O)(=O)c4ccc(NC(=O)N5CCOCC5)cc4)c3)n2)c(Cl)c1)c1cccnc1	
5.89	CNC(=O)Nc1ccc(S(=O)(=O)Nc2cccc(-c3nc(-c4ccc(NC(=O)c5cccnc5)cc4Cl)no3)c2)cc1	
< 5.00	Cc1ccc(S(=O)(=O)Nc2cccc(-c3nc(-c4ccc(NC(=O)c5cccnc5)cc4Cl)no3)c2)cc1	
< 5.00	O=C(Nc1ccc(-c2noc(-c3cccc(NS(=O)(=O)c4cccc(Cl)c4)c3)n2)c(Cl)c1)c1cccnc1	
6.52	O=C(Nc1cccc(-c2nc(-c3ccc(NC(=O)c4cccnc4)cc3Cl)no2)c1)Nc1ccc(NC(=O)C2CCCC2)c(C(F)(F)F)c1	Activity [2]: Active; Activity [3]: Active
5.05	NS(=O)(=O)Nc1ccc(NC(=O)Nc2cccc(-c3nc(-c4ccc(NC(=O)c5cccnc5)cc4Cl)no3)c2)cc1	
	CN(C)C/C=C/C(=O)Nc1cc2c(Nc3ccc(F)c(Cl)c3)ncnc2cc1O[C@H]1CCOC1 [AFATINIB]	pIC50 [4]: 7.00; pIC50 (NCI-H1975 [5]): 6.00; pIC50 (PC-9): > 8.00; pIC50 (CL97): 7.00; pIC50 (A549): 5.00 to 5.30
5.72	O=C(Nc1cccc(-c2nc(-c3ccc(NC(=O)c4cccnc4)cc3Cl)no2)c1)Nc1cccc(C(F)(F)F)c1	Activity [2]: inactive; Activity [3]: Active
< 5.00	NS(=O)(=O)c1ccc(NC(=O)Nc2cccc(-c3nc(-c4ccc(NC(=O)c5cccnc5)cc4Cl)no3)c2)cc1	
5.72	O=C(Nc1cccc(-c2nc(-c3ccc(NC(=O)c4cccnc4)cc3Cl)no2)c1)Nc1cc(C(F)(F)F)cc(C(F)(F)F)c1	
	C=CC(=O)Nc1cc(Nc2nccc(-c3cn(C)c4ccccc34)n2)c(OC)cc1N(C)CCN(C)C [OSIMERTINIB]	pIC50 [4]: 8.00; pIC50 (NCI-H1975 [5]): […]; pIC50 (PC-9): > 8.00; pIC50 (CL97): 7.00; pIC50 (A549): 5.30
5.51	CCNC(=O)Nc1ccc(S(=O)(=O)Nc2cccc(-c3nc(-c4ccc(NC(=O)c5cccnc5)cc4Cl)no3)c2)cc1	
< 5.00	O=C(Nc1ccc(-c2noc(-c3cccc(NS(=O)(=O)c4ccc(C(F)(F)F)cc4)c3)n2)c(Cl)c1)c1cccnc1	
6.22	CS(=O)(=O)Nc1ccc(NC(=O)Nc2cccc(-c3nc(-c4ccc(NC(=O)c5cccnc5)cc4Cl)no3)c2)cc1	Activity [2]: inactive; Activity [3]: Active
< 5.00	CC(=O)Nc1ccc(S(=O)(=O)Nc2cccc(-c3nc(-c4ccc(NC(=O)c5cccnc5)c(C(F)(F)F)c4)no3)c2)cc1	
5.77	COc1ccc(NC(=O)Nc2cccc(-c3nc(-c4ccc(NC(=O)c5cccnc5)cc4Cl)no3)c2)cc1C(F)(F)F	Activity [2]: inactive; Activity [3]: Active
< 5.00	O=C(Nc1ccccc1)Nc1cccc(-c2nc(-c3ccc(NC(=O)c4cccnc4)cc3Cl)no2)c1	
5.52	COc1ccc(NC(=O)Nc2cccc(-c3nc(-c4ccc(NC(=O)c5cccnc5)cc4Cl)no3)c2)cc1	

pIC50 (MDA-MB-231 [1])	Structure (SMILES)	also measured
5.47	NC(=O)Nc1ccc(NC(=O)Nc2cccc(-c3nc(-c4ccc(NC(=O)c5cccnc5)cc4Cl)no3)c2)cc1C(F)(F)F	
< 5.00	COc1cccc(S(=O)(=O)Nc2cccc(-c3nc(-c4ccc(NC(=O)c5cccnc5)cc4Cl)no3)c2)c1	
	C#Cc1cccc(Nc2ncnc3cc(OCCOC)c(OCCOC)cc23)c1 [ERLOTINIB]	pIC50 [4]: 5.30; pIC50 (NCI-H1975 [5]): 5.00; pIC50 (PC-9): 7.00; pIC50 (CL97): < 4.70
6.00	CC(=O)Nc1ccc(NC(=O)Nc2cccc(-c3nc(-c4ccc(NC(=O)c5cccnc5)cc4Cl)no3)c2)cc1Br	
< 5.00	CC(=O)Nc1ccc(S(=O)(=O)Nc2cccc(-c3nc(-c4ccc(NC(=O)c5cccnc5)cc4Cl)no3)c2)cc1Cl	
< 5.00	CC(=O)Nc1ccc(NC(=O)Nc2cccc(-c3nc(-c4ccc(NC(=O)c5cccnc5)cc4Cl)no3)c2)cc1Cl	
< 5.00	CC(=O)Nc1ccc(NC(=O)Nc2cccc(-c3nc(-c4ccc(NC(=O)c5cccnc5)cc4Cl)no3)c2)cc1	
5.28	CC(=O)Nc1ccc(S(=O)(=O)Nc2cccc(-c3nc(-c4ccc(NC(=O)c5cccnc5)cc4)no3)c2)cc1	
6.15	CS(=O)(=O)Nc1ccc(NC(=O)Nc2cccc(-c3nc(-c4ccc(NC(=O)c5cccnc5)cc4Cl)no3)c2)cc1Br	
< 5.00	O=C(Nc1ccc(S(=O)(=O)Nc2cccc(-c3nc(-c4ccc(NC(=O)c5cccnc5)cc4Cl)no3)c2)cc1)NC1CCCC1	
4.89	O=C(Nc1cccc(-c2nc(-c3ccc(NC(=O)c4cccnc4)cc3Cl)no2)c1)c1ccccc1	
5.55	NC(=O)Nc1ccc(S(=O)(=O)Nc2cccc(-c3nc(-c4ccc(NC(=O)c5cccnc5)cc4Cl)no3)c2)cc1	
5.72	O=C(Nc1cccc(-c2nc(-c3ccc(NC(=O)c4cccnc4)cc3Cl)no2)c1)Nc1ccc(Cl)c(C(F)(F)F)c1	
5.17	COc1cccc(NC(=O)Nc2cccc(-c3nc(-c4ccc(NC(=O)c5cccnc5)cc4Cl)no3)c2)c1	
< 5.00	COc1cc(NC(=O)c2cccnc2)ccc1-c1noc(-c2cccc(NS(=O)(=O)c3ccc(NC(C)=O)cc3)c2)n1	
< 5.00	O=C(Nc1ccc(-c2noc(-c3cccc(NS(=O)(=O)c4ccc(NC(=O)N5CCCCC5)cc4)c3)n2)c(Cl)c1)c1cccnc1	
5.46	Cc1ccc(NC(=O)Nc2cccc(-c3nc(-c4ccc(NC(=O)c5cccnc5)cc4Cl)no3)c2)cc1	
5.24	O=C(Nc1ccc(-c2noc(-c3cccc(NS(=O)(=O)c4ccc(NC(=O)N5CCCC5)cc4)c3)n2)c(Cl)c1)c1cccnc1	
< 5.00	CC(=O)Nc1ccc(S(=O)(=O)Nc2cccc(-c3nc(-c4ccc(NC(=O)c5cccnc5)cc4C(F)(F)F)no3)c2)cc1	
< 5.00	COc1cc(-c2noc(-c3cccc(NS(=O)(=O)c4ccc(NC(C)=O)cc4)c3)n2)ccc1NC(=O)c1cccnc1	
	CC(C)c1cc(C(=O)N2CCc3sccc3C2)c(O)cc1O	GI50 (MDA-MB-231 [6]): 0.478 µM; GI50 (NCI-H1975 [7]): 1.67 µM
6.22	CS(=O)(=O)Nc1ccc(NC(=O)Nc2cccc(-c3nc(-c4ccc(NC(=O)c5cccnc5)cc4Cl)no3)c2)cc1Cl	Activity [2]: inactive; Activity [3]: Active
< 5.00	O=C(Nc1ccc(-c2noc(-c3cccc(NS(=O)(=O)c4ccccc4)c3)n2)c(Cl)c1)c1cccnc1	
5.60	CC(=O)Nc1ccc(S(=O)(=O)Nc2cccc(-c3nc(-c4ccc(NC(=O)c5cccnc5)cc4Cl)no3)c2)cc1	
< 5.00	CS(=O)(=O)Nc1cccc(NC(=O)Nc2cccc(-c3nc(-c4ccc(NC(=O)c5cccnc5)cc4Cl)no3)c2)c1	
< 5.00	C#Cc1ccc(NC(=O)Nc2cccc(-c3nc(-c4ccc(NC(=O)c5cccnc5)cc4Cl)no3)c2)cc1	
